# Variants at the floor of the assay were thinned out.
# B1: tRNA (parent)
# chain: GUUCCGUUGGCGUAAUGGUAACGCGUCUCCCUCCUAAGGAGAAGACUGCGGGUUCGAGUCCCGUACGGAACG
# Variants of: B1
# Assay: yeast fitness relative to wild type (ratio to wild type); higher = fitter; tRNA-Arg(CCU), competitive growth, 37 C, YPD
# Procedure, shortened: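 Gene amplicons from the start population and from each of six end populations were read by 100-nucleotide paired-end sequencing. Those end populations came from pooled Saccharomyces cerevisiae strains carrying tRNA-Arg(CCU) gene variants at the native locus, competed in YPD at 37°C for 24 hours. Fitness relative to wild type was worked out from changes in genotype frequencies. Genotypes needed ≥ 100 starting reads, and estimates < 0.5 were set to 0.5.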
row,Variant,yeast fitness
1,GUUCCGUUGGCAUAAUGGUAACGUGUCUCCCUCCUAAGGAGAAGACUGCGGGUUCGAGUCCCGUACAGUACG [G12A C24U G67A A69U],≤ 0.5
2,GUUCCGUUGGCAUAAUGGUAACGUGUCUCCCUCCUAAGGAGAAGACUGCGGGUUCGAGUCCCGUACCGAACG [G12A C24U G67C],0.603
3,GUUCCGUUGGCAUAAUGGUAACGUGUCUCCCUCCUAAGGAGAAGACUGCGGGUUCGAGUCCCGGACGGAACG [G12A C24U U64G],≤ 0.5
4,GUUCCGUUGGCAUAAUGGUAACGCGUAUCCCUCCUAAGGAGAAGACUGCGGGUUCGAGUCCCGUACGGAACG [G12A C27A],0.844
5,GUUCCGUUGGCAUAAUGGUAACGCGUAUCGCUCCUAAGGAGAAGACUGCGGGUUCGAGUCCCGUACGUAACG [G12A C27A C30G G68U],≤ 0.5
6,GUUCCGUUGGCAUAAUGGUAACGCGUAUCCCUCCUAAGGAGAAGACUGCGGGUUCCAGUCCCGUACGGAACG [G12A C27A G56C],0.533
7,GUUCCGUUGGCAUAAUGGUAACGCGUGUCCCUCCUAAGGAGAAGACUGCGGGUUCGAGUCCCGUACGGAACG [G12A C27G],0.71
8,GUUCCGUUGGCAUAAUGGUAACGCGUGUCCCUCCUUAGGAGAAGACUGCGGGUUCGAGUCCCGUACGGAACG [G12A C27G A36U],0.599
9,GUUCCGUUGGCAUAAUGGUAACGCGUGUCCCUCCUAAGGGGAAGACUGCGGGUUCGAGUCCCGUACGGAACG [G12A C27G A40G],≤ 0.5
10,GUUCCGUUGGCAUAAUGGUAACGCGUGUCCCUCCUAAGGAGCAGACUGCGGGUUCGAGUCCCGUACGGAACG [G12A C27G A42C],0.548
11,GUUCCGUUGGCAUAAUGGUAACGCGUGUCCCUCCUAAGGAGAGGACUGCGGGUUCGAGUCCCGGACGGAACG [G12A C27G A43G U64G],≤ 0.5
12,GUUCCGUUGGCAUAAUGGUAACGCGUGUCCCUCCUAAGGAGAAGACUGCGGGUUCGAGUCCCGUGCGUAACG [G12A C27G A65G G68U],0.544
13,GUUCCGUUGGCAUAAUGGUAACGCGUGUCCCUCCUAAGGAGAAGACUGCGGGUUCGAGUCCCGUACGGCACG [G12A C27G A69C],≤ 0.5
14,GUUCCGUUGGCAUAAUGGUAACGCGUGUCCCUCCUAAGGAGAAGACUGCGGGUUCGAGUCCCGUACGGACCG [G12A C27G A70C],≤ 0.5
15,GUUCCGUUGGCAUAAUGGUAACGCGUGUCCCUCAUAAGGAGAAGACUGAGGGUUCGAGUGUCGUACGGAACG [G12A C27G C34A C49A C60G C61U],0.527
16,GUUCCGUUGGCAUAAUGGUAACGCGUGUCCCUCCUAAGGAGAAGAAUGCGGGUUUGAGUCCCGUACGGAACG [G12A C27G C46A C55U],0.603
17,GUUCCGUUGGCAUAAUGGUAACGCGUGUCCCUCCUAAGGAGAAGACUGCGGGUUAGAGUCCCGUAUGGAACG [G12A C27G C55A C66U],≤ 0.5
18,GUUCCGUUGGCAUAAUGGUAACGCGUGUCCCUCCUAAGGAGAAGACUGCGGGUUAGAAUCCCGUACGGAACG [G12A C27G C55A G58A],≤ 0.5
19,GUUCCGUUGGCAUAAUGGUAACGCGUGUCCCUCCUAAGGAGAAGACUACGGGUUCGAGUCCCGUACGGAACG [G12A C27G G48A],≤ 0.5

row,Variant,yeast fitness
1,GUUCCGUUGGCAUAAUGGUAACGCGUGUCCCGCCUAAGGAGAAGACUGCGGGUUCGAGUCCCGUACGGAACG [G12A C27G U32G],≤ 0.5
2,GUUCCGUUGGCAUAAUGGUAACGCGUGUCCCGCCUAAGGAGAAGACUGCGGGUUCGAGUCCCGUACCGAACG [G12A C27G U32G G67C],≤ 0.5
3,GUUCCGUUGGCAUAAUGGUAACGCGUUUCCCUCCUAAGGAGAAGACUGCGGGUUCGAGUCCCGUACGGAACG [G12A C27U],0.942
4,GUUCCGUUGGCAUAAUGGUAACGCGUUUCACUCCUAAGGAGAAGACUGCGGGUUUGCGUCCCGUACGGAACG [G12A C27U C30A C55U A57C],≤ 0.5
5,GUUCCGUUGGCAUAAUGGUAACGCGUUUCGCUCCUAAGGAGGAGACUGCGGGUUUGCGUCCCGUACGGAACG [G12A C27U C30G A42G C55U A57C],≤ 0.5
6,GUUCCGUUGGCAUAAUGGUAACGCGUUUCCCUUCUAAGGAGAAGACAGCGGGUUCGAGUCCCGUACGGACCG [G12A C27U C33U U47A A70C],≤ 0.5
7,GUUCCGUUGGCAUAAUGGUAACGCGUUUCCCUCCUAAGGAGAAGACUGCGCGUUCGUGUCCCGUACGGAACG [G12A C27U G51C A57U],0.534
8,GUUCCGUUGGCAUAAUGGUAACGCGUCUACCUCCUAAGGAGUAGACUGCGGGUUCGAGUCCCGUACGGAACG [G12A C29A A42U],0.616
9,GUUCCGUUGGCAUAAUGGUAACGCGUCUACCUCCUAAGGAGUAGAUUGCGGGUUACAGUCCCGUACGGAACG [G12A C29A A42U C46U C55A G56C],≤ 0.5
10,GUUCCGUUGGCAUAAUGGUAACGCGUCUACCUCCUAAGGAGAAGGCUGCGGGUUCGAGUCCCGUACGGAACG [G12A C29A A45G],≤ 0.5
11,GUUCCGUUGGCAUAAUGGUAACGCGUCUACGUCCUAAGGAGAAGACUGCGGGUUCGAGUACCGUACGGAACG [G12A C29A C31G C60A],≤ 0.5
12,GUUCCGUUGGCAUAAUGGUAACGCGUCUACCUCCUAAGGAGAAGACUGCGGGUUCGAGUCCCGUACCGAACG [G12A C29A G67C],≤ 0.5
13,GUUCCGUUGGCAUAAUGGUAACGCGUCUACCUCCUAAGGAGAAGACUGCGGGUUCGAGUCCCGUACGACACG [G12A C29A G68A A69C],≤ 0.5
14,GUUCCGUUGGCAUAAUGGUAACGCGUCUACCUCCAAAGGAGAAGACUGCGGGUUCGAGUCCCGUACGGAACG [G12A C29A U35A],≤ 0.5
15,GUUCCGUUGGCAUAAUGGUAACGCGUCUGCCUCUUCAGGAGAAGACUGCGGGUUCGAGUCACGUACGGAACG [G12A C29G C34U A36C C61A],0.553
16,GUUCCGUUGGCAUAAUGGUAACGCGUCUUCCUCCUAAGGAGAAGACUGCGGGUUCGAGUCCCGUACGGAACG [G12A C29U],0.735
17,GUUCCGUUGGCAUAAUGGUAACGCGUCUUCCUCCUAAGGAGAAGACUGCGGGUUGGAGUCCCGUUCGGAACG [G12A C29U C55G A65U],≤ 0.5
18,GUUCCGUUGGCAUAAUGGUAACGCGUCUUCCUCCUAAGGAGAAGACUGCGGGUUCGAGUCCCGAACGGAACG [G12A C29U U64A],≤ 0.5
19,GUUCCGUUGGCAUAAUGGUAACGCGUCUCACUCCUAAGGAGAAGACUGCGGGUUCGAGUCCCGUACGGAACG [G12A C30A],0.915

# From the RNAGym collection of RNA variant scans (doi:10.1126/science.aae0568)
